ChEMBL document CHEMBL1157813, “Novel irreversible fluorescent probes targeting the 18 kDa translocator protein: synthesis and biological characterization” (J Med Chem, 2010)
Active and inactive are the calls of the source. The calls are words filed in the database; no cut-off is given here.

What was measured:
[1] = molecular target: Translocator protein (Rattus norvegicus) (UniProt P16257); assay: Displacement of [3H]Ro5-4864 from TSPO in rat kidney mitochondrial membrane after 180 mins; format: cell membranes
Outline: (§1)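 Rat kidney membranes preincubated with ligand (1 nM to 1 μM) for 0, 10, 30, 60, 90 or 180 min in binding buffer. Stopped with ice-cold 50 mM Tris/HCl pH 7.4, centrifuged 13000g 15 min at 4 °C, pellets washed twice. Residual [3H]Ro 5-4864 binding then measured at 65 μg protein/tube. ln B/B0 plotted against time. Kd and K2 taken from a 1/Kobs vs 1/[D] plot. Duplicates, three experiments.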

[2] = molecular target: Translocator protein (Rattus norvegicus) (UniProt P16257); assay: Displacement of [3H]Ro5-4864 from TSPO in rat kidney mitochondrial membrane at 1 to 1000 nM; format: cell membranes; conditions: TDE = time-dependent effect; outline: as §1
Translocator protein [3] = molecular target: T1, Translocator protein (Rattus norvegicus, UniProt P16257); assay: Irreversible binding affinity to TSPO in rat kidney mitochondrial membrane; format: cell membranes; outline: as §1
Translocator protein [4] = molecular target: T1, Translocator protein; assay: Displacement of [3H]Ro5-4864 from TSPO in rat kidney mitochondrial membrane; format: cell membranes
Outline: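 IC50 and Ki taken from displacement curves. Bound radioactivity expressed as percent of specific binding. Triplicate determinations pooled from three independent experiments.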

[5] = molecular target: Translocator protein (Homo sapiens) (UniProt P30536); assay: Irreversible binding affinity to TSPO in human U87MG cells at 100 to 500 nM after 90 mins in presence of 10 uM Ro5-4864; format: cell-based; conditions: U-87MG ATCC
Outline: (§2)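 U87MG cells grown in RPMI 1640 with 10% FBS, seeded at 4 × 10^4 cells/well for 24 h. Some wells pretreated with 10 μM Ro 5-4864, then given probe (100, 250, 500 nM) for 20 or 90 min at 37 °C, 5% CO2. Four washes in medium with cysteine, then PBS. Fluorescence read at Ex 485/Em 535 nm. Mean ± SEM, at least three experiments in duplicate.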

[6] = molecular target: Translocator protein (Homo sapiens) (UniProt P30536); assay: Irreversible binding affinity to TSPO in human U87MG cells at 100 to 500 nM after 20 mins in presence of 10 uM Ro5-4864; format: cell-based; conditions: U-87MG ATCC; outline: as §2

T1 sequence (P16257 whole entry, looked up): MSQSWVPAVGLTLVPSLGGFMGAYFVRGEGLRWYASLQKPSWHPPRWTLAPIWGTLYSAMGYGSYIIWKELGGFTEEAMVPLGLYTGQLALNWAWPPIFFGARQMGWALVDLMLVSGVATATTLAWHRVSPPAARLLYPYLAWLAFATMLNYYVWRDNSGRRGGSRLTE
Chain of Translocator protein (Rattus norvegicus) (P16257 whole entry, looked up): as above
Chain of Translocator protein (Homo sapiens) (P30536 whole entry): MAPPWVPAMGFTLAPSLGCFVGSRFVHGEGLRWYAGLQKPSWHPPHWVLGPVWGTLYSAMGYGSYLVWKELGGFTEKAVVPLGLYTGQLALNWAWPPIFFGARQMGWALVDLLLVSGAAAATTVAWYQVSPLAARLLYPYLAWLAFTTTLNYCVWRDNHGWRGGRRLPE

Structure (SMILES) | Activity [1] | Activity [2] | Kd (Translocator protein [3]) | IC50 (Translocator protein [4]) | Ki (Translocator protein [4]) | Activity [5] | Activity [6]
CCCN(CCC)C(=O)C(=O)c1c(-c2ccccc2)[nH]c2ccc(N=C=S)cc12 | Dose-dependent effect | tde | 3.17 nM | 45.6 nM | 37.9 nM | – | –
CCCCCCN(CCCCCC)C(=O)C(=O)c1c(-c2ccccc2)[nH]c2ccc(N=C=S)cc12 | Dose-dependent effect | tde | 5.07 nM | 59.7 nM | 49.5 nM | – | –
O=C(NCCCCCCNc1ccc([N+](=O)[O-])c2nonc12)C(=O)c1c(-c2ccccc2)[nH]c2ccc(N=C=S)cc12 | Dose-dependent effect | tde | 8.31 nM | 42.2 nM | 37.6 nM | Active | inactive
